ChEMBL document CHEMBL1138851, “Synthesis, antifungal activity, and structure-activity relationships of coruscanone A analogues” (J Med Chem, 2006)
In brackets after ≈: the same amount, converted by molar mass.

Assays:
[1] = test system: Candida albicans; test: Antifungal activity against Candida albicans ATCC 90028; type: functional, organism-based
Summary of the method: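 Broth microdilution; samples serially diluted in 20% DMSO/saline, duplicate wells. Inoculum 1.0 × 10⁴ CFU/ml in RPMI 1640/2% dextrose/0.03% glutamine/MOPS, pH 6.0. Incubated 37 °C, 18–24 h; OD630 read before and after incubation. IC50 from percent growth vs concentration; MIC as lowest concentration with no detectable growth; MFC as no growth on agar after plating 5 μl from clear wells.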

[2] = test system: LLC-PK1; test: Cytotoxicity against LLC-PK1 cells by neutral red method; type: cell-based; settings: Sus scrofa
Summary of the method: (§1)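 Neutral red assay on ATCC-sourced Vero (African green monkey kidney […]) and LLC-PK1 (pig kidney epithelial) cells. Top test concentration 10 μg/mL. Values are means of three independent experiments.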

[3] = test system: Candida albicans; test: Antifungal activity against fluconazole-susceptible Candida albicans; type: functional, organism-based
Summary of the method: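 Broth microdilution; samples serially diluted in 20% DMSO/saline, duplicate wells. Incubated 37 °C, 18–24 h; OD630 read before and after incubation. IC50 from percent growth vs concentration; MIC as lowest concentration with no detectable growth; MFC as no growth on agar after plating 5 μl from clear wells.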

[4] = test system: Candida albicans; test: Antifungal activity against fluconazole-resistant Candida albicans; type: functional, organism-based
Summary of the method: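 Broth microdilution (NCCLS-based) against patient isolate #17 (last isolate during fluconazole therapy, azole-resistant); samples serially diluted in 20% DMSO/saline, tested in duplicate. Inoculum 1.0 × 10⁴ CFU/ml in RPMI 1640/2% dextrose/0.03% glutamine/MOPS pH 6.0; 37 °C, 18–24 h; OD630 read before and after. IC50 from % growth versus concentration; MIC = no detectable growth; MFC by subculture onto agar. Means of three independent experiments.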

[5] = test system: Aspergillus fumigatus; test: Antifungal activity against Aspergillus fumigatus ATCC 90906; type: functional, organism-based
[6] = test system: Vero; test: Cytotoxicity against Vero cells by neutral red method; type: cell-based; settings: Chlorocebus sabaeus; summary of the method: as §1
[7] = test system: Cryptococcus neoformans; test: Antifungal activity against Cryptococcus neoformans ATCC 90113; type: functional, organism-based
Summary of the method: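 Serial dilutions in 20% DMSO/saline, tested in duplicate. Inoculum 1.0 × 10⁵ CFU/ml in Sabouraud dextrose broth. Incubated 30 °C, 72 h; OD630 read before and after incubation. IC50 from percent growth vs concentration; MIC as lowest concentration with no detectable growth; MFC as no growth on agar after plating 5 μl from clear wells.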

| SMILES | IC50 [1] [µg/mL] | MFC [1] [µg/mL] | MIC [1] [µg/mL] | IC50 [2] [µg/mL] | IC50 [3] [µg/mL] | MFC [3] [µg/mL] | MIC [3] [µg/mL] | IC50 [4] [µg/mL] | IC50 [5] [µg/mL] | MFC [5] [µg/mL] | MIC [5] [µg/mL] | IC50 [6] [µg/mL] | IC50 [7] [µg/mL] | MFC [7] [µg/mL] | MIC [7] [µg/mL] | MFC [4] [µg/mL] | MIC [4] [µg/mL] |
| --- | --- | --- | --- | --- | --- | --- | --- | --- | --- | --- | --- | --- | --- | --- | --- | --- | --- |
| COC(/C=C/c1ccccc1)=C1\C(=O)C=C(c2ccccc2)C1=O | > 20 | > 20 | > 20 | 5.1 (≈ 16.1 µM) | 20 (≈ 63.2 µM) | > 20 | > 20 | 18 (≈ 56.9 µM) | > 20 | > 20 | > 20 | > 10 | > 20 | > 20 | > 20 | – | – |
| CO/C(C)=C1\C(=O)C=C(C)C1=O | > 20 | – | – | – | – | – | – | – | > 20 | – | – | – | > 20 | – | – | – | – |
| CC1=C(C)C(=O)C(=C(/C=C/c2ccccc2)OC(=O)/C=C/c2ccccc2)C1=O | > 20 | – | – | – | – | – | – | – | > 20 | – | – | – | > 20 | – | – | – | – |
| CC1=CC(=O)/C(=C(O)/C=C/c2ccccc2)C1=O | > 20 | – | – | – | – | – | – | – | > 20 | – | – | – | > 20 | – | – | – | – |
| CC1=CC(=O)/C(=C(O)/C=C/c2cccs2)C1=O | > 20 | – | – | – | – | – | – | – | > 20 | – | – | – | > 20 | – | – | – | – |
| CC(=O)OC(/C=C/c1ccccc1)=C1C(=O)C(C)=C(C)C1=O | > 20 | – | – | – | – | – | – | – | > 20 | – | – | – | > 20 | – | – | – | – |
| COC(/C=C/c1ccco1)=C1\C(=O)C=C(C)C1=O | 1.4 (≈ 5.73 µM) | 4.17 (≈ 17.1 µM) | 4.17 (≈ 17.1 µM) | 3.3 (≈ 13.5 µM) | 0.93 (≈ 3.81 µM) | 2.5 (≈ 10.2 µM) | 2.5 (≈ 10.2 µM) | 2.4 (≈ 9.83 µM) | 8.98 (≈ 36.8 µM) | 20 (≈ 81.9 µM) | 20 (≈ 81.9 µM) | 3.3 (≈ 13.5 µM) | 3.4 (≈ 13.9 µM) | 13 (≈ 53.2 µM) | 10 (≈ 40.9 µM) | 6.67 (≈ 27.3 µM) | 4.17 (≈ 17.1 µM) |
| COC(/C=C/c1ccc(O)cc1)=C1\C(=O)C=C(C)C1=O | 3.3 (≈ 12.2 µM) | 10 (≈ 37 µM) | 10 (≈ 37 µM) | 3.4 (≈ 12.6 µM) | 1.86 (≈ 6.88 µM) | 13 (≈ 48.1 µM) | 5 (≈ 18.5 µM) | 5.35 (≈ 19.8 µM) | > 20 | > 20 | > 20 | 3.7 (≈ 13.7 µM) | 6.95 (≈ 25.7 µM) | > 20 | > 20 | 20 (≈ 74 µM) | 20 (≈ 74 µM) |
| O=C1C=C(c2ccccc2)C(=O)/C1=C(O)\C=C\c1ccccc1 | > 20 | – | – | – | – | – | – | – | > 20 | – | – | – | > 20 | – | – | – | – |
| CCOC(/C=C/c1ccccc1)=C1\C(=O)C=C(C)C1=O | 5.02 (≈ 18.7 µM) | 20 (≈ 74.5 µM) | 20 (≈ 74.5 µM) | 4 (≈ 14.9 µM) | 2.49 (≈ 9.28 µM) | 17 (≈ 63.4 µM) | 12 (≈ 44.7 µM) | 4.51 (≈ 16.8 µM) | > 20 | > 20 | > 20 | 4.8 (≈ 17.9 µM) | 5.02 (≈ 18.7 µM) | 20 (≈ 74.5 µM) | 20 (≈ 74.5 µM) | 20 (≈ 74.5 µM) | 13 (≈ 48.5 µM) |
| CCOC(/C=C/c1ccccc1)=C1C(=O)C(C)=C(C)C1=O | > 20 | – | – | – | – | – | – | – | > 20 | – | – | – | > 20 | – | – | – | – |
| COC(/C=C/c1cccs1)=C1\C(=O)C=C(C)C1=O | 1.21 (≈ 4.65 µM) | 3.33 (≈ 12.8 µM) | 3.33 (≈ 12.8 µM) | 2.8 (≈ 10.8 µM) | 0.74 (≈ 2.84 µM) | 2.5 (≈ 9.6 µM) | 2.5 (≈ 9.6 µM) | 1.39 (≈ 5.34 µM) | 9.81 (≈ 37.7 µM) | > 20 | 20 (≈ 76.8 µM) | 3 (≈ 11.5 µM) | 2.49 (≈ 9.57 µM) | 12 (≈ 46.1 µM) | 12 (≈ 46.1 µM) | 4.17 (≈ 16 µM) | 4.17 (≈ 16 µM) |
| COC(/C=C/c1ccccc1)=C1C(=O)C(C)=C(C)C1=O | > 20 | – | – | – | – | – | – | – | > 20 | – | – | – | > 20 | – | – | – | – |
| COC(/C=C/c1ccc(Cl)cc1)=C1\C(=O)C=C(C)C1=O | 1.39 (≈ 4.81 µM) | 4.17 (≈ 14.4 µM) | 4.17 (≈ 14.4 µM) | 3.1 (≈ 10.7 µM) | 0.64 (≈ 2.22 µM) | 2.92 (≈ 10.1 µM) | 2.08 (≈ 7.2 µM) | 0.86 (≈ 2.98 µM) | 20 (≈ 69.3 µM) | > 20 | > 20 | 5.5 (≈ 19 µM) | 2.23 (≈ 7.72 µM) | 12 (≈ 41.6 µM) | 12 (≈ 41.6 µM) | 2.92 (≈ 10.1 µM) | 2.92 (≈ 10.1 µM) |
| CC1=CC(=O)/C(=C(O)/C=C/c2ccco2)C1=O | > 20 | – | – | – | – | – | – | – | > 20 | – | – | – | > 20 | – | – | – | – |
| CC(=O)OC(/C=C/c1ccccc1)=C1\C(=O)C=C(C)C1=O | 8.56 (≈ 30.3 µM) | > 20 | > 20 | 4.9 (≈ 17.4 µM) | 3.79 (≈ 13.4 µM) | > 20 | > 20 | 5.84 (≈ 20.7 µM) | > 20 | > 20 | > 20 | 5.5 (≈ 19.5 µM) | 20 (≈ 70.8 µM) | > 20 | > 20 | – | – |
| CO/C(=C1\C(=O)C=C(C)C1=O)c1ccccc1 | 10.6 (≈ 46.4 µM) | > 20 | > 20 | > 10 | 7.88 (≈ 34.5 µM) | > 20 | > 20 | 6.04 (≈ 26.5 µM) | > 20 | > 20 | > 20 | > 10 | > 20 | > 20 | > 20 | – | – |
| CC1=C(C)C(=O)C(=C(O)/C=C/c2ccccc2)C1=O | > 20 | – | – | – | – | – | – | – | > 20 | – | – | – | > 20 | – | – | – | – |
| CC1=C(C)C(=O)C(=C(/C=C/c2ccccc2)OC(=O)c2ccccc2)C1=O | > 20 | – | – | – | – | – | – | – | > 20 | – | – | – | > 20 | – | – | – | – |
| CC1=CC(=O)/C(=C(\O)c2ccccc2)C1=O | > 20 | – | – | – | – | – | – | – | > 20 | – | – | – | > 20 | – | – | – | – |
| COC(/C=C/c1ccc(OC)cc1)=C1\C(=O)C=C(C)C1=O | 3.03 (≈ 10.7 µM) | 10 (≈ 35.2 µM) | 10 (≈ 35.2 µM) | 3.9 (≈ 13.7 µM) | 1.56 (≈ 5.49 µM) | 6.67 (≈ 23.5 µM) | 5 (≈ 17.6 µM) | 4.29 (≈ 15.1 µM) | > 20 | > 20 | > 20 | 5 (≈ 17.6 µM) | 3.41 (≈ 12 µM) | 17 (≈ 59.8 µM) | 15 (≈ 52.8 µM) | 13 (≈ 45.7 µM) | 10 (≈ 35.2 µM) |
| COc1cccc2c1C(=O)c1c(O)c3c(c(O)c1C2=O)C[C@@](O)(C(=O)CO)C[C@@H]3O[C@H]1C[C@H](N)[C@H](O)[C@H](C)O1 [DOXORUBICIN] | – | – | – | 0.65 (≈ 1.2 µM) | – | – | – | – | – | – | – | 7.5 (≈ 13.8 µM) | – | – | – | – | – |
